Results: ChEMBL document CHEMBL3091406, “Design and synthesis of novel antimicrobials with activity against Gram-positive bacteria and mycobacterial species, including M. tuberculosis” (2013)
Converted amounts (≈) assume the structure as drawn.

Legend:
Type in all cases: functional
[1] = system: Escherichia coli; assay: Antibacterial activity against Escherichia coli […] by CLSI method
[2] = system: Bacillus cereus; assay: Antibacterial activity against Bacillus cereus by CLSI method
[3] = system: Mycolicibacterium smegmatis; assay: Antimycobacterial activity against Mycobacterium smegmatis
[4] = system: Staphylococcus aureus; assay: Antibacterial activity against Staphylococcus aureus ATCC 29213 by CLSI method
[5] = system: Mycolicibacterium fortuitum; assay: Antimycobacterial activity against Mycobacterium fortuitum
Method in brief: (§1)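 MIC in Middlebrook 7H9 broth with 10% OADC; strains from University of Wisconsin-La Crosse culture collection; rifampin as positive control; reported MIC is compiled from geometric means of three separate runs.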

[6] = system: Mycolicibacterium smegmatis; assay: Ratio of rifampin MIC to compound MIC for Mycobacterium smegmatis
[7] = system: Mycobacterium tuberculosis; assay: Ratio of ethambutol MIC to compound MIC for Mycobacterium tuberculosis H37Rv after 7 days by BacTiter-Glo method
[8] = system: Mycobacterium tuberculosis; assay: Antimycobacterial activity against Mycobacterium tuberculosis H37Rv after 7 days by BacTiter-Glo method; details: 168 h
Method in brief: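 Strain H37Rv in 384-well plates, Middlebrook 7H12 broth with palmitate and 0.5% BSA; compounds diluted in medium to 2× final concentration; inoculum 1-2 × 10⁵ CFU/mL; amikacin positive control on every plate; 7 days at 37 °C, ~95% humidity; compound autofluorescence pre-read (ex 535/em 590 nm); BacTiter-Glo reagent added, 20 min room temperature, luminescence read.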

[9] = system: Mycobacterium avium; assay: Antimycobacterial activity against Mycobacterium avium; method in brief: as §1
[10] = system: Mycobacterium intracellulare; assay: Antimycobacterial activity against Mycobacterium intracellulare; method in brief: as §1
[11] = system: Mycobacteroides chelonae; assay: Antimycobacterial activity against Mycobacterium chelonae; method in brief: as §1
[12] = system: Mycobacterium kansasii; assay: Antimycobacterial activity against Mycobacterium kansasii; method in brief: as §1

SMILES	MIC [1] [µg/mL]	MIC [2] [µg/mL]	MIC [3] [µg/mL]	MIC [4] [µg/mL]	MIC [5] [µg/mL]	Ratio [6]	Ratio [7]	MIC [8] [µg/mL]	MIC [9] [µg/mL]	MIC [10] [µg/mL]	MIC [11] [µg/mL]	MIC [12] [µg/mL]
CCOC(=O)/C=C\Sc1ccc(C(C)(C)C)cc1	> 128	> 128	16 (≈ 60.5 µM)	> 128	–	–	–	–	–	–	–	–
CC(C)(C)c1ccc(C(=O)/C=C/C(=O)O)cc1	> 128	–	> 128	32 (≈ 138 µM)	> 125	–	–	–	–	–	–	–
CC(C)(C)c1ccc(S/C=C\C(=O)NC2CC2)cc1	> 128	> 128	> 128	> 128	–	–	–	–	–	–	–	–
CCOC(=O)/C=C\C(=O)c1ccc(C(C)(C)C)cc1	> 128	8 (≈ 30.7 µM)	8 (≈ 30.7 µM)	4 (≈ 15.4 µM)	8 (≈ 30.7 µM)	8	1.5	0.8 (≈ 3.07 µM)	32 (≈ 123 µM)	8 (≈ 30.7 µM)	16 (≈ 61.5 µM)	64 (≈ 246 µM)
CCOC(=O)/C=C/C(=O)c1ccc(C(C)(C)C)cc1	> 128	4 (≈ 15.4 µM)	8 (≈ 30.7 µM)	2 (≈ 7.68 µM)	4 (≈ 15.4 µM)	8	1.5	0.8 (≈ 3.07 µM)	16 (≈ 61.5 µM)	4 (≈ 15.4 µM)	8 (≈ 30.7 µM)	32 (≈ 123 µM)
CCOC(=O)CCC(=O)c1ccc(C(C)(C)C)cc1	> 128	–	> 128	> 128	> 128	–	–	–	> 128	> 128	> 128	> 128
CCOC(=O)CCCc1ccc(C(C)(C)C)cc1	> 128	–	64 (≈ 258 µM)	> 128	32 (≈ 129 µM)	–	–	–	> 128	> 128	32 (≈ 129 µM)	128 (≈ 515 µM)
CC(C)=CCOC(=O)/C=C/C(=O)c1ccc(C(C)(C)C)cc1	> 128	–	> 128	0.5 (≈ 1.66 µM)	64 (≈ 213 µM)	–	–	–	> 128	> 128	32 (≈ 107 µM)	> 128
CCOC(=O)/C=C/Cc1ccc(C(C)(C)C)cc1	> 128	–	> 128	16 (≈ 64.9 µM)	> 128	–	–	–	> 128	> 128	> 128	> 128
CCOC(=O)c1ccccc1C(=O)c1ccc(C(C)(C)C)cc1	> 128	–	> 128	> 128	> 128	–	–	–	> 128	> 128	> 128	> 128
CCOC(=O)/C=C\C(=O)c1cc2ccccc2s1	128 (≈ 492 µM)	–	4 (≈ 15.4 µM)	1 (≈ 3.84 µM)	16 (≈ 61.5 µM)	16	3	0.4 (≈ 1.54 µM)	16 (≈ 61.5 µM)	4 (≈ 15.4 µM)	8 (≈ 30.7 µM)	8 (≈ 30.7 µM)
CCOC(=O)CCSc1ccc(C(C)(C)C)cc1	> 128	> 128	> 128	> 128	> 128	–	–	–	> 128	> 128	> 128	> 128
CCOC(=O)C#CC(=O)c1ccc(C(C)(C)C)cc1	> 128	> 128	> 128	> 128	> 128	–	–	–	> 128	> 128	> 128	> 128
CCOC(=O)[C@@H]1C[C@H]1C(=O)c1ccc(C(C)(C)C)cc1	> 128	–	16 (≈ 58.3 µM)	64 (≈ 233 µM)	64 (≈ 233 µM)	–	–	–	–	–	–	–
CCOC(=O)[C@@H]1O[C@H]1C(=O)c1ccc(C(C)(C)C)cc1	> 128	–	128 (≈ 463 µM)	32 (≈ 116 µM)	> 128	–	–	–	–	–	–	–
CC(C)(C)c1ccc(S/C=C\C(=O)O)cc1	> 128	128 (≈ 542 µM)	> 128	> 128	–	–	–	–	–	–	–	–
O=C(O)/C=C\Sc1nc2ccccc2s1	> 128	> 128	> 128	> 128	–	–	–	–	–	–	–	–
CC(C)(C)c1ccc(S/C=C\C(=O)OCC2CC2)cc1	> 128	128 (≈ 441 µM)	16 (≈ 55.1 µM)	> 128	–	–	–	–	–	–	–	–
CC(C)N(C(=O)/C=C\Sc1nc2ccccc2s1)C(C)C	> 128	> 128	> 128	> 128	–	–	–	–	–	–	–	–
CC(C)(C)c1ccc(S/C=C\C(=O)Nc2ccccc2)cc1	> 128	> 128	> 128	> 128	–	–	–	–	–	–	–	–
CN(C(=O)/C=C\Sc1ccc(C(C)(C)C)cc1)c1ccccc1	> 128	> 128	32 (≈ 98.3 µM)	> 128	–	–	–	–	–	–	–	–
CNC(=O)/C=C\Sc1ccc(C(C)(C)C)cc1	> 128	128 (≈ 513 µM)	> 128	> 128	–	–	–	–	–	–	–	–
CN(C)C(=O)/C=C\Sc1ccc(C(C)(C)C)cc1	> 128	16 (≈ 60.7 µM)	64 (≈ 243 µM)	> 128	–	–	–	–	–	–	–	–
CC(C)N(C(=O)/C=C\Sc1ccc(C(C)(C)C)cc1)C(C)C	> 128	> 128	64 (≈ 200 µM)	> 128	–	–	–	–	–	–	–	–
CC[C@@H](CO)NCCN[C@@H](CC)CO [ETHAMBUTOL]	–	–	–	–	–	–	–	1.2 (≈ 5.87 µM)	–	–	–	–
NNC(=O)c1ccncc1 [ISONIAZID]	–	–	–	–	–	–	–	0.25 (≈ 1.82 µM)	–	–	–	–
CO[C@H]1/C=C/O[C@@]2(C)Oc3c(C)c(O)c4c(O)c(c(/C=N/N5CCN(C)CC5)c(O)c4c3C2=O)NC(=O)/C(C)=C\C=C\[C@H](C)[C@H](O)[C@@H](C)[C@@H](O)[C@@H](C)[C@H](OC(C)=O)[C@@H]1C [RIFAMPIN]	–	–	64 (≈ 77.8 µM)	–	32 (≈ 38.9 µM)	–	–	< 0.03	2 (≈ 2.43 µM)	1 (≈ 1.22 µM)	32 (≈ 38.9 µM)	0.5 (≈ 0.608 µM)
CN(C)[C@@H]1C(O)=C(C(N)=O)C(=O)[C@@]2(O)C(O)=C3C(=O)c4c(O)cccc4[C@@](C)(O)[C@H]3C[C@@H]12 [TETRACYCLINE]	1 (≈ 2.25 µM)	–	–	0.25 (≈ 0.563 µM)	–	–	–	–	–	–	–	–
